Assay results reported in PMC6980386 (Traffic (Copenhagen, Denmark), 2019).

Experiments:
FL huCD4 V13L;A17L = FL huCD4 V13L;A17L (Homo sapiens, UniProt P01730, A17L/V13L); assay: CADA down-modulation of cellular huCD4; type: cell-based; conditions: HEK293T, 48h
In short: (§1)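 HEK293T cells, seeded overnight in DMEM with 10% serum, 1 mM sodium pyruvate and 0.075% NaHCO₃, were lipofected with full-length human CD4 (WT or mutant). Test compound in DMSO was added 6 h post-transfection as 1:5 serial dilutions (50–0.016 μM) for 48 h. Surface CD4 was stained with FITC/APC anti-CD4 (SK3) and read by flow cytometry. IC50 is 50% of the untreated signal, from four-parameter fits of ≥3 replicate experiments. FC is mutant/WT mean IC50.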

huCD4_1–32-YFP G25A = huCD4_1–32-YFP G25A (Homo sapiens, UniProt P01730, G25A); assay: CADA inhibition of huCD4_1–32-YFP secretion; type: cell-based
In short: (§2)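 HEK293T cells were lipofected with human CD4 residues 1–32 fused to the N-terminus of YFP (secreted, no membrane anchor). Test compound was added 6 h post-transfection as 1:5 serial dilutions (50–0.016 μM) for 48 h. Supernatant was captured on GFP-Trap magnetic beads for 1 h, washed in PBS, and YFP was read by flow cytometry. IC50 is 50% of the untreated control, from four-parameter fits of ≥3 replicate experiments. FC is mutant/WT mean IC50.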

huCD4_1–32-YFP L30A = huCD4_1–32-YFP L30A (Homo sapiens, UniProt P01730, L30A); assay: CADA inhibition of huCD4_1–32-YFP secretion; type: cell-based
In short: (§3)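 HEK293T cells were grown in DMEM with 10% FBS and 10 mM HEPES, seeded and left to adhere overnight, then transiently transfected with plasmid by Lipofectamine. Test compound was added 6 h after transfection as a 1:5 serial dilution (50 to 0.016 μM) for 48 h. Secreted YFP in the supernatant was captured on GFP-Trap magnetic beads for 1 h, washed with PBS and measured by flow cytometry. IC50 is the concentration that halves the signal relative to the untreated control, taken from a four-parameter fit of at least three replicate experiments. FC is the mutant mean IC50 divided by the WT mean IC50.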

FL huCD4 T23A = FL huCD4 T23A (Homo sapiens, UniProt P01730, T23A); assay: CADA down-modulation of cellular huCD4; type: cell-based
In short: as §1

huCD4_1–32-YFP T23A = huCD4_1–32-YFP T23A (Homo sapiens, UniProt P01730, T23A); assay: CADA inhibition of huCD4_1–32-YFP secretion; type: cell-based
In short: as §3

FL huCD4 K27A = FL huCD4 K27A (Homo sapiens, UniProt P01730, K27A); assay: CADA down-modulation of cellular huCD4; type: cell-based
In short: as §1

FL huCD4 A21V = FL huCD4 A21V (Homo sapiens, UniProt P01730, A21V); assay: CADA down-modulation of cellular huCD4; type: cell-based
In short: as §1

huCD4_1–32-YFP K27A = assay: CADA inhibition of huCD4_1–32-YFP secretion; type: cell-based, human
In short: as §3

FL huCD4 L14A = FL huCD4 L14A (Homo sapiens, UniProt P01730, L14A); assay: CADA down-modulation of cellular huCD4; type: cell-based
In short: as §1

huCD4_1–32-YFP WT = huCD4_1–32-YFP WT (Homo sapiens, UniProt P01730); assay: CADA inhibition of huCD4_1–32-YFP secretion; type: cell-based
In short: as §3

FL huCD4 K26A = FL huCD4 K26A (Homo sapiens, UniProt P01730, K26A); assay: CADA down-modulation of cellular huCD4; type: cell-based
In short: as §1

huCD4_1–32-YFP L18A = huCD4_1–32-YFP L18A (Homo sapiens, UniProt P01730, L18A); assay: CADA inhibition of huCD4_1–32-YFP secretion; type: cell-based
In short: as §3

[1] = target: truncated huCD4 D1D2 Q15A;P20A (Homo sapiens, UniProt P01730, P20A/Q15A); assay: Cell-free in vitro translation and translocation; type: biochemical
In short: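 Truncated huCD4 D1D2 (lacking glycosylation sites and membrane anchor) was made by PCR and transcribed with T7. Proteinase K protection ran 30 min on ice and was quenched with PMSF. Products were separated by SDS-PAGE and imaged by phosphor imaging. The SP-cleaved band was normalised to the matching control. Data are from 2–5 independent experiments, compared with WT by Welch t test.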

FL huCD4 L18A = FL huCD4 L18A (Homo sapiens, UniProt P01730, L18A); assay: CADA down-modulation of cellular huCD4; type: cell-based
In short: as §1

FL huCD4 V28K = assay: CADA down-modulation of cellular huCD4; type: cell-based, human; conditions: HEK293T, 48h
In short: as §1

FL huCD4 V29A = FL huCD4 V29A (Homo sapiens, UniProt P01730, V29A); assay: CADA down-modulation of cellular huCD4; type: cell-based
In short: as §1

huCD4_1–32-YFP A17V = huCD4_1–32-YFP A17V (Homo sapiens, UniProt P01730, A17V); assay: CADA inhibition of huCD4_1–32-YFP secretion; type: cell-based
In short: as §2

FL huCD4 L10A;L18A = FL huCD4 L10A;L18A (Homo sapiens, UniProt P01730, L10A/L18A); assay: CADA down-modulation of cellular huCD4; type: cell-based; conditions: compared with single Leu-to-Ala mutants
In short: as §1

huCD4_1–32-YFP V5A = huCD4_1–32-YFP V5A (Homo sapiens, UniProt P01730, V5A); assay: CADA inhibition of huCD4_1–32-YFP secretion; type: cell-based
In short: as §3

FL huCD4 L11A = FL huCD4 L11A (Homo sapiens, UniProt P01730, L11A); assay: CADA down-modulation of cellular huCD4; type: cell-based
In short: as §1

FL huCD4 K33A = FL huCD4 K33A (Homo sapiens, UniProt P01730, K33A); assay: CADA down-modulation of cellular huCD4; type: cell-based; conditions: HEK293T, 48h
In short: as §1

FL huCD4 R8K = FL huCD4 R8K (Homo sapiens, UniProt P01730, R8K); assay: CADA down-modulation of cellular huCD4; type: cell-based; conditions: HEK293T, 48h
In short: as §1

FL huCD4 Q15A = FL huCD4 Q15A (Homo sapiens, UniProt P01730, Q15A); assay: CADA down-modulation of cellular huCD4; type: cell-based
In short: as §1

[2] = + less, − more sensitive to CADA
[3] = read-out: Secreted YFP IC50 (μM) Mean, HEK293T, CADA 48h
[4] = read-out: Cellular huCD4 IC50 (μM) Mean, HEK293T, CADA 48h

C=C1CN(S(=O)(=O)c2ccc(C)cc2)CCCN(Cc2ccccc2)CCCN(S(=O)(=O)c2ccc(C)cc2)C1 [CADA, Cyclotriazadisulfonamide]
sensitivity to CADA (FL huCD4 V13L;A17L): nearly full resistance to CADA | Secreted YFP FC (fold change of mean IC50 relative to WT) (huCD4_1–32-YFP G25A; [2]): −3.6 | IC50 (huCD4_1–32-YFP G25A; [3]): 0.35 µM | Secreted YFP FC (fold change of mean IC50 relative to WT) (huCD4_1–32-YFP L30A; [2]): −1.2 | IC50 (huCD4_1–32-YFP L30A; [3]): 1.08 µM | Cellular huCD4 FC (fold change of mean IC50 relative to WT) (FL huCD4 T23A; [2]): +1.6 | IC50 (FL huCD4 T23A; [4]): 0.87 µM | Secreted YFP FC (fold change of mean IC50 relative to WT) (huCD4_1–32-YFP T23A; [2]): +1.9 | IC50 (huCD4_1–32-YFP T23A; [3]): 2.36 µM | Cellular huCD4 FC (fold change of mean IC50 relative to WT) (FL huCD4 K27A; [2]): +2.4 | IC50 (FL huCD4 K27A; [4]): 1.3 µM | Cellular huCD4 FC (fold change of mean IC50 relative to WT) (FL huCD4 A21V; [2]): +1.6 | IC50 (FL huCD4 A21V; [4]): 0.87 µM | Secreted YFP FC (fold change of mean IC50 relative to WT) (huCD4_1–32-YFP K27A; [2]): >+39 | IC50 (huCD4_1–32-YFP K27A; [3]): > 50 µM | Cellular huCD4 FC (fold change of mean IC50 relative to WT) (FL huCD4 L14A; [2]): −1.2 | IC50 (FL huCD4 L14A; [4]): 0.46 µM | Secreted YFP FC (fold change of mean IC50 relative to WT) (huCD4_1–32-YFP WT; [2]): 1.00 | IC50 (huCD4_1–32-YFP WT; [3]): 1.27 µM | Cellular huCD4 FC (fold change of mean IC50 relative to WT) (FL huCD4 K26A; [2]): +2.7 | IC50 (FL huCD4 K26A; [4]): 1.44 µM | Secreted YFP FC (fold change of mean IC50 relative to WT) (huCD4_1–32-YFP L18A; [2]): −1.9 | IC50 (huCD4_1–32-YFP L18A; [3]): 0.67 µM | inhibitory effect of CADA on protein translocation compared to WT ([1]; 15 μM CADA): responded significantly less to CADA | effect of CADA on co-translational translocation ([1]; increasing doses of CADA): full resistance to CADA | Cellular huCD4 FC (fold change of mean IC50 relative to WT) (FL huCD4 L18A; [2]): −5.4 | IC50 (FL huCD4 L18A; [4]): 0.1 µM | increase in sensitivity to CADA (smaller IC50) relative to WT (FL huCD4 V28K): more than 3 fold | Cellular huCD4 FC (fold change of mean IC50 relative to WT) (FL huCD4 V29A; [2]): +1.2 | IC50 (FL huCD4 V29A; [4]): 0.63 µM | Secreted YFP FC (fold change of mean IC50 relative to WT) (huCD4_1–32-YFP A17V; [2]): >+39 | IC50 (huCD4_1–32-YFP A17V; [3]): > 50 µM | sensitivity to CADA (FL huCD4 L10A;L18A): further enhanced the effect | Secreted YFP FC (fold change of mean IC50 relative to WT) (huCD4_1–32-YFP V5A; [2]): −3.8 | IC50 (huCD4_1–32-YFP V5A; [3]): 0.33 µM | Cellular huCD4 FC (fold change of mean IC50 relative to WT) (FL huCD4 L11A; [2]): −4.5 | IC50 (FL huCD4 L11A; [4]): 0.12 µM | IC50 (FL huCD4 K33A): > 50000 nM | sensitivity to CADA (FL huCD4 R8K): restored full sensitivity to CADA | Cellular huCD4 FC (fold change of mean IC50 relative to WT) (FL huCD4 Q15A; [2]): >+93 | IC50 (FL huCD4 Q15A; [4]): > 50 µM
